Here are results for four molecules from ChEMBL document CHEMBL1124999, “3-Phenyl analogues of 2-[[[2-(2,6-dimethoxyphenoxy)ethyl]amino]-methyl]-1,4-benzodioxan (WB 4101) as highly selective alpha 1-adrenoceptor antagonists” (J Med Chem, 1990).

The target in experiment [1] is T1, Adrenergic receptor alpha-2 (Rattus norvegicus, UniProt P22086+P19328+P22909).
T1 sequence (P22086 whole entry): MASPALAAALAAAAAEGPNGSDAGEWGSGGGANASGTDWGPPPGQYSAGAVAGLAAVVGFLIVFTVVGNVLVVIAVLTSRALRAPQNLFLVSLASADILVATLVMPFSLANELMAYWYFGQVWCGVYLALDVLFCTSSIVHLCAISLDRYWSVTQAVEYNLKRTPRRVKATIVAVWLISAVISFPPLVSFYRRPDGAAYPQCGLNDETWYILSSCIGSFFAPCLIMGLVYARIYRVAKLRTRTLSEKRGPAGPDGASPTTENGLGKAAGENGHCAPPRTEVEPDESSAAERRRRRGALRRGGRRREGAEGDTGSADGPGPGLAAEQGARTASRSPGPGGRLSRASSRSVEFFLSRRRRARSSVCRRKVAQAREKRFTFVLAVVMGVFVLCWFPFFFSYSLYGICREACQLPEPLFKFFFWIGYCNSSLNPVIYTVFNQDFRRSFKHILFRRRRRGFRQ
T1 sequence (P19328 whole entry): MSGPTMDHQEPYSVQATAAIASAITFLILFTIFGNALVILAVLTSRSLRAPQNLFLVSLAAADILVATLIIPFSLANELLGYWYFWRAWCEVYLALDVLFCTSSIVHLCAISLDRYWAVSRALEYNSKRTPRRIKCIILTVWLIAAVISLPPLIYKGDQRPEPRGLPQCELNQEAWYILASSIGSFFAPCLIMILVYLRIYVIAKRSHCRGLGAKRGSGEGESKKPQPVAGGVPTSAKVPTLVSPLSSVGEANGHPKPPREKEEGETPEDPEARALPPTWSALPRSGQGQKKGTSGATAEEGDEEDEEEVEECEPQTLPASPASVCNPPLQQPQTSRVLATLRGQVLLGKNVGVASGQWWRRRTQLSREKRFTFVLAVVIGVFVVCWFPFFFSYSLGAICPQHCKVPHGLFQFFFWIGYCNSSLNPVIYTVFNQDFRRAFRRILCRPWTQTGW
T1 sequence (P22909 whole entry): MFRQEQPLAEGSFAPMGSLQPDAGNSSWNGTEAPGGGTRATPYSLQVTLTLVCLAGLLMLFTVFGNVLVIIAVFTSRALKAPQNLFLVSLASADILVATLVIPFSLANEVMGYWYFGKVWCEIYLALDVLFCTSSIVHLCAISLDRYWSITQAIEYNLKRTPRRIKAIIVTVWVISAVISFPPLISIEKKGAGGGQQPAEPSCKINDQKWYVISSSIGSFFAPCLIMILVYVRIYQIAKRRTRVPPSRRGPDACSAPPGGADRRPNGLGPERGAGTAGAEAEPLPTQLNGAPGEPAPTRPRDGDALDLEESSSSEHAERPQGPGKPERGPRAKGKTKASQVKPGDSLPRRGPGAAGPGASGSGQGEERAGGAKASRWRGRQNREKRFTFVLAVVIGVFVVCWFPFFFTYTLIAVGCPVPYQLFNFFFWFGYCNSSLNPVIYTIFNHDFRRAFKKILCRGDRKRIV
Description: pA2 value was measured in aAlpha-2 adrenergic receptor against clonidine in rat vas deferens. The method, boiled down:
(§1)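 Schild analysis with slope constrained to -1.0. Log(DR−1) was measured at three antagonist concentrations for α1 (norepinephrine) and four for α2 (clonidine), each tested at least five times. DR is the agonist ED50 with antagonist divided by that without. Curve parallelism was checked by linear regression (p < 0.05). Values are ± standard error of estimate.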

For experiment [2], the target named is T2, Adrenergic receptor alpha-1 (Rattus norvegicus, UniProt P15823+P23944+P43140).
T2 sequence (P15823 whole entry): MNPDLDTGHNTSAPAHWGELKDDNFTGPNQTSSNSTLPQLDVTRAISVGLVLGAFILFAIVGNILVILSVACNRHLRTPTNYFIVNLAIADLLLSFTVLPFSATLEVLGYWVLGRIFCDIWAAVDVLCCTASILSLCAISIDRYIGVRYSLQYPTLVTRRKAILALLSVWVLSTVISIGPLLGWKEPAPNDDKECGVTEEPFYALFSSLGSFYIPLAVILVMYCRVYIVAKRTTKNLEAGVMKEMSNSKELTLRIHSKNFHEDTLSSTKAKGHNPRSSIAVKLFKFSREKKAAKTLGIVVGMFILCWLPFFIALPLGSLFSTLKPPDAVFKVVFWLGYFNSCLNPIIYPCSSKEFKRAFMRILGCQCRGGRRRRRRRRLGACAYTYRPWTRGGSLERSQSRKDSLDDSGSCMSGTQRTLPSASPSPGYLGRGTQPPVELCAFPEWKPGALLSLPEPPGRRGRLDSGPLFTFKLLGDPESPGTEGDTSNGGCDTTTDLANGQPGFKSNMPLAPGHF
T2 sequence (P23944 whole entry): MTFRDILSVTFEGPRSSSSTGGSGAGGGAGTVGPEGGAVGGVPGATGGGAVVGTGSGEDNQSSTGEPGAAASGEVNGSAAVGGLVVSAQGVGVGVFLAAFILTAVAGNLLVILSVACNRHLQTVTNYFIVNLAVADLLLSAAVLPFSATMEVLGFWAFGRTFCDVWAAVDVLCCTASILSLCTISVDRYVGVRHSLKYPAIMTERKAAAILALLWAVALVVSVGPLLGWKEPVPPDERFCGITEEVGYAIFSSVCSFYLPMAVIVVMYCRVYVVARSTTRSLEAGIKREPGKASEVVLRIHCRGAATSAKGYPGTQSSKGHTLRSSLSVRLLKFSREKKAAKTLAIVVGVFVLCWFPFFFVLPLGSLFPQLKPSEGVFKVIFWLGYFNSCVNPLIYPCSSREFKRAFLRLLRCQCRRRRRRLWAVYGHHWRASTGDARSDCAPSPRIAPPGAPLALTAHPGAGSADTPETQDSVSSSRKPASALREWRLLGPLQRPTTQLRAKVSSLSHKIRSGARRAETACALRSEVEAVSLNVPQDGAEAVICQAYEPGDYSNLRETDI
T2 sequence (P43140 whole entry): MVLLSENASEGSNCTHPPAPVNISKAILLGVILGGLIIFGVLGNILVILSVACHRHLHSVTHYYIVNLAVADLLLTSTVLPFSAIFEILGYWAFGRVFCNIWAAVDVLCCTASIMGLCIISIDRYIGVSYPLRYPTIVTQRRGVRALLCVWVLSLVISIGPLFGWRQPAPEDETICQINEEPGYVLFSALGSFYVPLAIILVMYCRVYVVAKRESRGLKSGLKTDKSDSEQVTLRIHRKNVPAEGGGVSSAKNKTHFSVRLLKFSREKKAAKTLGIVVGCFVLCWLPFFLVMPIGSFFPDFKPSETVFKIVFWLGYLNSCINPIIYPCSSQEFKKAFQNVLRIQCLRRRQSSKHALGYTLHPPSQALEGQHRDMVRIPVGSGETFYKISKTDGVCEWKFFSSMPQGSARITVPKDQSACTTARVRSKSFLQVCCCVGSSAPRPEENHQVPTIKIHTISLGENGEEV
Description: pA2 value was measured in Alpha-1 adrenergic receptor against norepinephrine in rat vas deferens. The method, boiled down: as §1

In experiment [3] the target is T1, Adrenergic receptor alpha-2. Description: pA2 value was measured in Alpha-2 adrenergic receptor against clonidine in rat vas deferens. The method, boiled down:
as §1

Experiment [4] in a line: Selectivity ratio (alpha1/alpha2) of the compound. The method, boiled down:
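α1/α2 selectivity is the antilog of the difference between pA2 at α1- and α2-adrenoreceptors. Each pA2 comes from Schild plots against norepinephrine (α1) or clonidine (α2).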

Experiment [5] addresses T2, Adrenergic receptor alpha-1. Description: pIC50 value was measured in Alpha-1 adrenergic receptor against norepinephrine in rat vas deferens.

By pA2 is commonly meant the negative logarithm of the molar antagonist concentration that doubles the agonist concentration needed for the same response. As for `COc1cccc(OC)c1OCCNC[C@H]1Oc2ccccc2OC1c1ccccc1` (stereo partly specified), the figures for the pA2 in experiment [1] and in experiment [2] were 6.4 and 9.3, respectively.

`COc1cccc(OC)c1OCCNC[C@H]1Oc2ccccc2O[C@@H]1c1ccccc1`: the pA2 stood at 4.22 in experiment [3] and 8.59 in experiment [2]. For the same molecule, the Selectivity ratio in experiment [4] was 23400.

On to `COc1cccc(OC)c1OCCNC[C@H]1C(=O)c2ccccc2O[C@@H]1c1ccccc1`, for which the figures for the pA2 in experiment [3] and in experiment [2] were 4.85 and 8.27, respectively. The Selectivity ratio in experiment [4] was 2630.

By pIC50 is commonly meant the IC50 on a negative log10 scale, so that one unit is a factor of ten. A high value points to a small IC50. In the case of `COc1cccc(OC)c1OCCNC[C@H]1Oc2ccccc2O[C@H]1c1ccccc1`, the pA2 in experiment [3] came out at 4.49. Moreover, the Selectivity ratio in experiment [4] was 6. In addition, the pIC50 in experiment [5] was 5.29.
